Test results from ChEMBL document CHEMBL3611971, “Multifunctional novel Diallyl disulfide (DADS) derivatives with β-amyloid-reducing, cholinergic, antioxidant and metal chelating properties for the treatment of Alzheimer's disease” (Bioorg Med Chem, 2015).

How the values were obtained:
Cholinesterase = Cholinesterase (Equus caballus, UniProt P81908); assay: Inhibition of equine serum BuChE using DTNB as substrate incubated for 5 mins prior to substrate addition measured after 2 mins by Ellman's method
Chain of Cholinesterase (P81908 whole entry): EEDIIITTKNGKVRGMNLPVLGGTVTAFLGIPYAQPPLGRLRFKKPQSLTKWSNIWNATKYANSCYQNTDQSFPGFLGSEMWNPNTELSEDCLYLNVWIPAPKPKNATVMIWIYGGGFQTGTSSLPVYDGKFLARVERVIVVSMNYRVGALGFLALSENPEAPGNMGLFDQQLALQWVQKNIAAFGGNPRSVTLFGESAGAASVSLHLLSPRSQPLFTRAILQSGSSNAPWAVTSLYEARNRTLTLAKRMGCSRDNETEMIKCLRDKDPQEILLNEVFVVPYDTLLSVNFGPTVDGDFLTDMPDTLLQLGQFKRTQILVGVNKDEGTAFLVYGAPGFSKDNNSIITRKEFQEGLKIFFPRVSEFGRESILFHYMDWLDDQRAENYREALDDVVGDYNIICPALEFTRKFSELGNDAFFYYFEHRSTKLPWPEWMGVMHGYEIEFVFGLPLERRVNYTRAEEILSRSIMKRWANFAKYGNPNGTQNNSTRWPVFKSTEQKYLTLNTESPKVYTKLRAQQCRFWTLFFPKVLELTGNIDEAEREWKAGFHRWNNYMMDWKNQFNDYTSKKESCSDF

[1] = molecular target: Amyloid-beta precursor protein (Homo sapiens) (UniProt P05067); settings: at 25 µM
Chain of Amyloid-beta precursor protein (Homo sapiens) (P05067 whole entry): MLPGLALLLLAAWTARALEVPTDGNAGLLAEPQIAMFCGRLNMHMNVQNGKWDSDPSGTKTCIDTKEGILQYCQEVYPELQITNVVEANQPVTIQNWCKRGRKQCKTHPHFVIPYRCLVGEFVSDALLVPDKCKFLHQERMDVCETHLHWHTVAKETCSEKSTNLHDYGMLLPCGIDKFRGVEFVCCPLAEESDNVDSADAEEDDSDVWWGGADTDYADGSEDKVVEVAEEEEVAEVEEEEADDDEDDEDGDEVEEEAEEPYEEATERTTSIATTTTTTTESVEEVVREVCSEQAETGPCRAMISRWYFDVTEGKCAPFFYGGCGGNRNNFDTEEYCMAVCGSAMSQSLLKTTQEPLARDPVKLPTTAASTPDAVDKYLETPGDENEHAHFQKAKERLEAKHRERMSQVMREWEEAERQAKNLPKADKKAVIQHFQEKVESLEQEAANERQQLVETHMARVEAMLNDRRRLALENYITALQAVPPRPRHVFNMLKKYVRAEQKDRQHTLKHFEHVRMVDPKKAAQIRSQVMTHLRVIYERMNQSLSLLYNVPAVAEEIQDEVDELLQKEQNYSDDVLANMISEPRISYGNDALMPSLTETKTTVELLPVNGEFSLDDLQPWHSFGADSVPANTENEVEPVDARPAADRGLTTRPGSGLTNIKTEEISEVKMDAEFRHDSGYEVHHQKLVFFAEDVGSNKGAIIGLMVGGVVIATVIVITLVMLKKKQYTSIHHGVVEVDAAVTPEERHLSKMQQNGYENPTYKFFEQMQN

Acetylcholinesterase = Acetylcholinesterase (Electrophorus electricus, UniProt O42275); assay: Inhibition of electric eel AChE using DTNB as substrate incubated for 5 mins prior to substrate addition measured after 2 mins by Ellman's method
Chain of Acetylcholinesterase (O42275 whole entry): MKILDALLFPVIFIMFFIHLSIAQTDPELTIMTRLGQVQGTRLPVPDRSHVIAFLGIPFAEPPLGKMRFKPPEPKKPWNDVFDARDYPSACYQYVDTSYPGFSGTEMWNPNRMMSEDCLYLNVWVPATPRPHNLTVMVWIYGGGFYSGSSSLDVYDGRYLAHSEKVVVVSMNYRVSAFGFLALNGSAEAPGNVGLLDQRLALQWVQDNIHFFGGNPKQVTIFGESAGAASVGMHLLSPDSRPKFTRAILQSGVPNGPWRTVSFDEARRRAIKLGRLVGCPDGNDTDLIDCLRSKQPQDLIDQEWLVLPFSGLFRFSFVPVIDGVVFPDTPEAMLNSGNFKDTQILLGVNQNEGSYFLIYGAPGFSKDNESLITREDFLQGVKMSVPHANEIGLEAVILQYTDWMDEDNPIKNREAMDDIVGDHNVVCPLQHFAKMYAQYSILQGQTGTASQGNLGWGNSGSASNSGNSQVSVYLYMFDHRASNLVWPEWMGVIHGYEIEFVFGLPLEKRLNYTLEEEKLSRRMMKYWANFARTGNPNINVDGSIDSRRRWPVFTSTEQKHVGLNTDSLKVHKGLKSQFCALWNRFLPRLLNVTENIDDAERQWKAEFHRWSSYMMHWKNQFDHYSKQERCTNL

[2] = Metal chelating activity of the compound assessed as reduction of Cu2+-amyloid beta (1 to 42)-complex induced H2O2 production from ascorbate at 800 nM after 30 mins by HRP/Amplex Red assay relative to control; format: physicochemical; parameters: scale not given: the % may be the effect or the level left; settings: 0.5 h, 0.8 µM
Outline: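 Per well, in phosphate buffer (100 μL): CuCl2 400 nM, Aβ 200 nM, chelator 800 nM (1% v/v DMSO) and sodium ascorbate 10 mM, held 30 min at room temperature. Working solution with Amplex Red and HRP then added for another 30 min at room temperature. Fluorescence ex/em 530/590 nm. At least three measurements.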

[3] = Cytotoxicity against HEK293 cells assessed as cell viability at 10 uM after 48 hrs by MTT assay relative to control; format: cell-based; settings: human, read-out: Activity
Outline: (§1)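 HEK 293 cells grown in DMEM with 10% FBS and 1% penicillin–streptomycin at 37 °C, 5% CO2. Seeded at 5000 cells/well and cultured 24 h, then exposed 48 h to compound (DMSO stock diluted in complete medium; 0.1–100 μM final), in triplicate. MTT added for 4 h, formazan dissolved in DMSO, absorbance read at 570 nm against 630 nm reference. Mean ± SEM of 3 independent experiments.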

[4] = Cytotoxicity against HEK293 cells assessed as cell viability at 0.1 uM after 48 hrs by MTT assay relative to control; format: cell-based; settings: human, read-out: Activity; outline: as §1
HEK293 = assay: Cytotoxicity against HEK293 cells assessed as cell viability at 0.1 to 100 uM after 48 hrs by MTT assay relative to control; format: cell-based; settings: human, hek293, 48 h; outline: as §1
[5] = Cytotoxicity against HEK293 cells assessed as cell viability at 100 uM after 48 hrs by MTT assay relative to control; format: cell-based; settings: human, read-out: Activity; outline: as §1
[6] = Cytotoxicity against HEK293 cells assessed as cell viability at 1 uM after 48 hrs by MTT assay relative to control; format: cell-based; settings: human, read-out: Activity; outline: as §1
[7] = Metal chelating activity of the compound assessed as reduction of Cu2+-induced amyloid beta (1 to 42) (unknown origin) aggregation at 50 uM after 24 hrs by transmission electron microscopic analysis; format: physicochemical
Outline: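 Aβ1–42 diluted in 20 mM phosphate buffer (pH 7.4) at 4 °C. Preincubated 2 min with Cu2+ (Aβ and Cu2+ each 25 μM final), then incubated 24 h at 37 °C with or without compound at 50 μM. Samples placed on carbon-coated grids for 2 min at room temperature, stained 2 min with 1% uranyl acetate, and imaged by TEM.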

[8] = Metal chelating activity of the compound assessed as formation of Fe2+-compound complex at 50 uM after 30 mins by UV-vis spectrometry; format: physicochemical; settings: 0.5 h
Outline: (§2)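 UV absorption scan from 200 to 600 nm of compound in methanol, alone or with CuCl2 or FeSO4. Read after 30 min at room temperature, with compound and metal each at 50 μM final.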

[9] = Cytotoxicity against HEK293 cells assessed as cell viability at 25 uM after 48 hrs by MTT assay relative to control; format: cell-based; settings: human, read-out: Activity; outline: as §1
[10] = Cytotoxicity against HEK293 cells assessed as cell viability at 50 uM after 48 hrs by MTT assay relative to control; format: cell-based; settings: human, read-out: Activity; outline: as §1
[11] = Metal chelating activity of the compound assessed as reduction of Cu2+-induced amyloid beta (1 to 42) (unknown origin) aggregation at 50 uM after 24 hrs by thioflavin-T-based fluorescence assay relative to control; format: physicochemical
Outline: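 Aβ1–42 was HFIP-treated, dried, and held as DMSO stock. Diluted in […] (pH 6.6) with […]; 25 μM peptide incubated with or without 25 μM Cu2+ and 50 μM compound, 37 °C, 24 h.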

[12] = Metal chelating activity of the compound assessed as formation of Cu2+-compound complex at 50 uM after 30 mins by UV-vis spectrometry; format: physicochemical; settings: 0.5 h; outline: as §2

SMILES: Clc1ccc(/C=C/CSSC/C=C/c2ccc(Cl)cc2)cc1
- IC50 (Cholinesterase): 94.2 µM
- inhibition [1]: 48.2%
- IC50 (Acetylcholinesterase): 37 µM

SMILES: O=C(/C=C/c1ccc(Br)cc1)SSC(=O)/C=C/c1ccc(Br)cc1
- IC50 (Cholinesterase): 37.2 µM
- inhibition [1]: 52.2%
- IC50 (Acetylcholinesterase): 0.34 µM

SMILES: COc1cc(/C=C/CSSC/C=C/c2ccc(O)c(OC)c2)ccc1O
- IC50 (Cholinesterase): 57.9 µM
- inhibition [1]: 66.9%
- IC50 (Acetylcholinesterase): 1.45 µM

SMILES: COc1ccc(/C=C/C(=O)SSC(=O)/C=C/c2ccc(OC)cc2OC)c(OC)c1
- IC50 (Cholinesterase): 14.9 µM
- inhibition [1]: 69%
- IC50 (Acetylcholinesterase): 0.142 µM

SMILES: COc1ccc(/C=C/CSSC/C=C/c2ccc(OC)cc2)cc1
- IC50 (Cholinesterase): 59.5 µM
- inhibition [1]: 58.5%
- IC50 (Acetylcholinesterase): 8.29 µM

SMILES: Brc1ccc(/C=C/CSSC/C=C/c2ccc(Br)cc2)cc1
- IC50 (Cholinesterase): 72.5 µM
- inhibition [1]: 37.5%
- IC50 (Acetylcholinesterase): 20.9 µM

SMILES: Brc1cccc(/C=C/CSSC/C=C/c2cccc(Br)c2)c1
- IC50 (Cholinesterase): 75.4 µM
- inhibition [1]: 39.4%
- IC50 (Acetylcholinesterase): 23.7 µM

SMILES: COc1ccc(/C=C/CSSC/C=C/c2ccc(OC)c(OC)c2)cc1OC
- IC50 (Cholinesterase): 55.2 µM
- inhibition [1]: 61.2%
- IC50 (Acetylcholinesterase): 1.1 µM

SMILES: O=C(O)CN(CCN(CC(=O)O)CC(=O)O)CC(=O)O [EDETIC ACID]
- Activity [2]: > 80%

SMILES: COc1ccc(/C=C/C(=O)SSC(=O)/C=C/c2ccc(OC)c(OC)c2)cc1OC
- viability at 48 h, 10 µM [3]: 95.4%
- Activity [2]: 72%
- IC50 (Cholinesterase): 13.6 µM
- viability at 48 h, 0.1 µM [4]: 98.9%
- Activity (HEK293): Dose-dependent effect
- viability at 48 h, 100 µM [5]: 88.6%
- viability at 48 h, 1 µM [6]: 96.1%
- inhibition (INH) [7]: Active
- Activity [8]: Active
- viability at 48 h, 25 µM [9]: 95.7%
- viability at 48 h, 50 µM [10]: 92.8%
- inhibition [1]: 74.2%
- IC50 (Acetylcholinesterase): 0.056 µM
- inhibition (INH) [11]: 80.9%
- Activity [12]: Active

SMILES: Clc1cccc(/C=C/CSSC/C=C/c2cccc(Cl)c2)c1
- IC50 (Cholinesterase): > 100 µM
- inhibition [1]: 52.4%
- IC50 (Acetylcholinesterase): 44.2 µM

SMILES: Fc1cccc(F)c1/C=C/CSSC/C=C/c1c(F)cccc1F
- IC50 (Cholinesterase): > 100 µM
- inhibition [1]: 39.5%
- IC50 (Acetylcholinesterase): 42.3 µM

SMILES: Oc1ccc(/C=C/CSSC/C=C/c2ccc(O)cc2)cc1
- IC50 (Cholinesterase): 63 µM
- inhibition [1]: 53%
- IC50 (Acetylcholinesterase): 12.3 µM

SMILES: COc1ccc(/C=C/C(=O)SSC(=O)/C=C/c2ccc(OC)cc2)cc1
- IC50 (Cholinesterase): 16 µM
- inhibition [1]: 63.5%
- IC50 (Acetylcholinesterase): 0.22 µM

SMILES: O=C(/C=C/c1ccc(O)cc1)SSC(=O)/C=C/c1ccc(O)cc1
- IC50 (Cholinesterase): 24.5 µM
- inhibition [1]: 66.4%
- IC50 (Acetylcholinesterase): 0.21 µM

SMILES: COc1cc(/C=C/C(=O)SSC(=O)/C=C/c2ccc(O)c(OC)c2)ccc1O
- viability at 48 h, 10 µM [3]: 94.4%
- Activity [2]: 62%
- IC50 (Cholinesterase): 12.9 µM
- viability at 48 h, 0.1 µM [4]: 97.3%
- Activity (HEK293): Dose-dependent effect
- viability at 48 h, 100 µM [5]: 80.9%
- viability at 48 h, 1 µM [6]: 96.5%
- inhibition (INH) [7]: Active
- Activity [8]: Active
- viability at 48 h, 25 µM [9]: 92.3%
- viability at 48 h, 50 µM [10]: 90.1%
- inhibition [1]: 71.4%
- IC50 (Acetylcholinesterase): 0.121 µM
- inhibition (INH) [11]: 78.5%
- Activity [12]: Active

SMILES: Fc1ccccc1/C=C/CSSC/C=C/c1ccccc1F
- IC50 (Cholinesterase): > 100 µM
- inhibition [1]: 33.5%
- IC50 (Acetylcholinesterase): 48.7 µM

SMILES: O=C(/C=C/c1ccc(F)cc1)SSC(=O)/C=C/c1ccc(F)cc1
- IC50 (Cholinesterase): 32.4 µM
- inhibition [1]: 62.4%
- IC50 (Acetylcholinesterase): 0.45 µM

SMILES: O=C(/C=C/c1cccc(Br)c1)SSC(=O)/C=C/c1cccc(Br)c1
- IC50 (Cholinesterase): 38.7 µM
- inhibition [1]: 68.7%
- IC50 (Acetylcholinesterase): 0.54 µM

SMILES: O=C(/C=C/c1ccc(Cl)cc1)SSC(=O)/C=C/c1ccc(Cl)cc1
- IC50 (Cholinesterase): 35.6 µM
- inhibition [1]: 65.6%
- IC50 (Acetylcholinesterase): 0.51 µM

SMILES: Fc1cccc(/C=C/CSSC/C=C/c2cccc(F)c2)c1
- IC50 (Cholinesterase): > 100 µM
- inhibition [1]: 44.2%
- IC50 (Acetylcholinesterase): 53.2 µM

SMILES: COc1cc(/C=C/C(=O)CC(=O)/C=C/c2ccc(O)c(OC)c2)ccc1O [CURCUMIN]
- inhibition (INH) [11]: 65.9%

SMILES: Clc1cc(Cl)cc(/C=C/CSSC/C=C/c2cc(Cl)cc(Cl)c2)c1
- IC50 (Cholinesterase): > 100 µM
- inhibition [1]: 47.5%
- IC50 (Acetylcholinesterase): 64.6 µM
